Assay results from ChEMBL document CHEMBL1129797, “Dual metalloprotease inhibitors. 6. Incorporation of bicyclic and substituted monocyclic azepinones as dipeptide surrogates in angiotensin-converting enzyme/neutral endopeptidase inhibitors” (J Med Chem, 1996).

Tests used:
[1] = molecular target: T1, Angiotensin-converting enzyme (Oryctolagus cuniculus, UniProt P12822); assay: In vitro inhibition of Angiotensin I converting enzyme isolated from rabbit lung extract.; type: tissue-based
T1 sequence (P12822 whole entry): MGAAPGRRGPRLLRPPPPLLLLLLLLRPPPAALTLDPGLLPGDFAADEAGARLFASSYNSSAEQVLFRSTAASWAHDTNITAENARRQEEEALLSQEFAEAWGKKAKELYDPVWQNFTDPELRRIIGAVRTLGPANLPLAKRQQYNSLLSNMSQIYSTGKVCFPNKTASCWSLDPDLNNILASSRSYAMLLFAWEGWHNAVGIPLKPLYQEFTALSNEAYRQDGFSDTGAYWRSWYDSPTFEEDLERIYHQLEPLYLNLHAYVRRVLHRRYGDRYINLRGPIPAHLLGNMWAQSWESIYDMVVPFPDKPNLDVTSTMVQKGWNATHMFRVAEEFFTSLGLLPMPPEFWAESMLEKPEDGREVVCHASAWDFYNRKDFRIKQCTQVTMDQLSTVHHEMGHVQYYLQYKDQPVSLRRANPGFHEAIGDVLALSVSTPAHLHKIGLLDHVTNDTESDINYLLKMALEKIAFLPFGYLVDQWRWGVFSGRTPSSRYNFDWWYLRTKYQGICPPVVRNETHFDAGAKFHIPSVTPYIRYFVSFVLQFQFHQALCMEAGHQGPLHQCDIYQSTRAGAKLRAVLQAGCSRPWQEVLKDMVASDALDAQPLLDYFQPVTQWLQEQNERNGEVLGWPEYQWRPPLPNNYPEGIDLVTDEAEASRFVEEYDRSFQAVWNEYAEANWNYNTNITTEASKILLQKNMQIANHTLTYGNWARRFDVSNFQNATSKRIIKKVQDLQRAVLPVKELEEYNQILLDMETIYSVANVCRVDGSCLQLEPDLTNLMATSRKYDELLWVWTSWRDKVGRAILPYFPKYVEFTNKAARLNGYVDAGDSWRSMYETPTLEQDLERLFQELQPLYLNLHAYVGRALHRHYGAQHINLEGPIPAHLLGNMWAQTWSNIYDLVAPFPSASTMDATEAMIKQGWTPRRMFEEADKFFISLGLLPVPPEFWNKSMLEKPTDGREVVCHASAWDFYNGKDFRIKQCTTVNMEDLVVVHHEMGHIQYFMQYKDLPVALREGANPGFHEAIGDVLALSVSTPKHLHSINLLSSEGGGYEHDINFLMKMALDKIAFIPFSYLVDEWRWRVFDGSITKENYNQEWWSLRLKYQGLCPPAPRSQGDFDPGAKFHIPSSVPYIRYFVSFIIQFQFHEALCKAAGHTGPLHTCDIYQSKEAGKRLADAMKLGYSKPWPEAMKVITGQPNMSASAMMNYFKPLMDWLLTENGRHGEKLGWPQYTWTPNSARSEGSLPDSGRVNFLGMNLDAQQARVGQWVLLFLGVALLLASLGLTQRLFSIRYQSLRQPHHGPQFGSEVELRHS
Method in brief: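 Rabbit lung acetone powder extract (1:20 dilution) as enzyme source; spectrophotometric hippuric acid formation from hippuryl-L-histidyl-L-leucine (5 mM final). Final concentrations: 100 mM phosphate buffer pH 8.3, 300 mM NaCl; varied inhibitor concentrations or vehicle. Incubated 30 min at 37 °C. Stopped with 1 N HCl, then ethyl acetate added.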

Rattus norvegicus = assay: Intravenous effective dose required to inhibit 50% of the AI pressor response in normotensive rats; type: functional
Method in brief: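 Conscious male Sprague-Dawley rats (220-240 g), aortic and vena caval catheters, four per assay. Various doses given iv in 5% NaHCO3. AI (310 ng/kg iv) pressor responses taken before dosing and at 2-30 min intervals up to 6 h. Maximum-inhibition time point per dose used for the dose-response curve; ED50 interpolated.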

Neprilysin = molecular target: T2, Neprilysin (Rattus norvegicus, UniProt P07861); assay: In vitro inhibition of purified rat kidney Neutral endopeptidase.
T2 sequence (P07861 whole entry): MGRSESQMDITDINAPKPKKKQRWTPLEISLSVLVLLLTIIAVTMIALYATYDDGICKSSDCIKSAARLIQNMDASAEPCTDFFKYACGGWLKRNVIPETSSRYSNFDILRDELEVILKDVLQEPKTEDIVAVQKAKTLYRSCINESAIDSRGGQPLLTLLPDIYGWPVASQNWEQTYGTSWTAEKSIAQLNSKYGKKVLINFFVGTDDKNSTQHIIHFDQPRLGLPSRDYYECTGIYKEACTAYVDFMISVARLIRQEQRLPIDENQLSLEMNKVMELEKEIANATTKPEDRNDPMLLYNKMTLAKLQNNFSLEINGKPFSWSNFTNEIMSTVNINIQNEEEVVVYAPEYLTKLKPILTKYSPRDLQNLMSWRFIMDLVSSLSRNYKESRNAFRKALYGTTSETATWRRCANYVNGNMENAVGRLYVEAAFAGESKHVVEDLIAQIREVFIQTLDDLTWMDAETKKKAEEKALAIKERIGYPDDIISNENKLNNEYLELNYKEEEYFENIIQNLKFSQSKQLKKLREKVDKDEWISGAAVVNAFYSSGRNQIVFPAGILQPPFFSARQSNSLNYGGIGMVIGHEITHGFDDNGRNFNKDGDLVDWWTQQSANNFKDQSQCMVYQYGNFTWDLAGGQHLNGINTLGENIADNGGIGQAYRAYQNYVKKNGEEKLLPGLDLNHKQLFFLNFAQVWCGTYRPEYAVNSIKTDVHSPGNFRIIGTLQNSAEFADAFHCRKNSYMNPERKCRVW
Method in brief: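 Rat kidney membrane enzyme solubilized (1% deoxycholate, papain/DTT, 37 °C 90 min), purified by gel filtration and phenyl sepharose. Enzyme in 0.05% Triton X-100 with 50 mM Tris-HCl pH 7.5, preincubated 10 min with inhibitor; 0.5 mM dansyl-Gly-Phe-Arg added. Incubated 37 °C, 30 min; stopped with HCl. Dansyl-Gly extracted into ethyl acetate; fluorescence ex 342/em 510 nm, zero-time corrected, versus no-inhibitor.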

| SMILES | IC50 [1] | IC50 (Neprilysin) | ED50 (Rattus norvegicus) |
| --- | --- | --- | --- |
| O=C(O)CN1CCCC[C@H](NC(=O)[C@@H](S)Cc2ccccc2)C1=O | 0.022 µM | 0.082 µM | 0.84 µmol/kg |
| CCC[C@H]1CCC[C@H](NC(=O)[C@@H](S)Cc2ccccc2)C(=O)N1[C@@H](CC)C(=O)O | 0.025 µM | 0.086 µM |  |
| O=C(N[C@H]1CCCCN([C@@H](Cc2ccccc2)C(=O)O)C1=O)[C@@H](S)Cc1ccccc1 | 0.479 µM | 0.032 µM |  |
| O=C(O)CN1C(=O)[C@@H](NC(=O)[C@@H](S)Cc2ccccc2)CCC[C@@H]1CCO | 0.025 µM | 0.031 µM | 0.08 µmol/kg |
| C[C@@H](C(=O)O)N1CCCC[C@H](NC(=O)[C@@H](S)Cc2ccccc2)C1=O | 0.026 µM | 0.092 µM | 1.22 µmol/kg |
| C[C@H](NC(=O)[C@@H](S)Cc1ccccc1)C(=O)N1CCC[C@H]1C(=O)O |  |  | 0.06 µmol/kg |
| CC(C)[C@@H](C(=O)O)N1CCCC[C@H](NC(=O)[C@@H](S)Cc2ccccc2)C1=O | 0.907 µM | 1 µM |  |
| O=C(O)CN1C(=O)[C@@H](NC(=O)[C@@H](S)Cc2ccccc2)CCC[C@@H]1CC1CC1 | 0.023 µM | 0.14 µM |  |

The remaining compounds from weak to strong by IC50 [1], led by results:

| IC50 [1] | IC50 (Neprilysin) | SMILES | ED50 (Rattus norvegicus) |
| --- | --- | --- | --- |
| 0.017 µM | 1.65 µM | O=C(O)CN1C(=O)[C@@H](NC(=O)[C@@H](S)Cc2ccccc2)CCC[C@@H]1C1CCCC1 |  |
| 0.016 µM | 0.149 µM | C[C@@H]1CCC[C@H](NC(=O)[C@@H](S)Cc2ccccc2)C(=O)N1CC(=O)O |  |
| 0.014 µM | 0.466 µM | CCC[C@@H]1CCC[C@H](NC(=O)[C@@H](S)Cc2ccccc2)C(=O)N1CC(=O)O |  |
| 0.012 µM | 0.006 µM | O=C(O)CN1C(=O)[C@@H](NC(=O)[C@@H](S)Cc2ccccc2)CCc2ccccc21 | 0.02 µmol/kg |
| 0.011 µM | 0.04 µM | CCC[C@H]1CCC[C@H](NC(=O)[C@@H](S)Cc2ccccc2)C(=O)N1CC(=O)O | 0.06 µmol/kg |
| 0.011 µM | 0.025 µM | O=C(N[C@H]1CCC[C@H]2CCC[C@@H](C(=O)O)N2C1=O)[C@@H](S)Cc1ccccc1 | 0.12 µmol/kg |
| 0.01 µM | 1.66 µM | CC(C)C[C@H]1CCC[C@H](NC(=O)[C@@H](S)Cc2ccccc2)C(=O)N1CC(=O)O |  |
| 0.008 µM | 0.049 µM | C[C@H]1CCC[C@H](NC(=O)[C@@H](S)Cc2ccccc2)C(=O)N1CC(=O)O | 0.11 µmol/kg |
| 0.007 µM | 0.064 µM | C=CC[C@H]1CCC[C@H](NC(=O)[C@@H](S)Cc2ccccc2)C(=O)N1CC(=O)O | 0.04 µmol/kg |
| 0.005 µM | 0.017 µM | CCC[C@H]1CCC[C@H](NC(=O)[C@@H](S)Cc2ccccc2)C(=O)N1[C@@H](C)C(=O)O | 0.12 µmol/kg |
| 0.005 µM | 0.018 µM | O=C(N[C@H]1CCC[C@H]2CC[C@@H](C(=O)O)N2C1=O)[C@@H](S)Cc1ccccc1 | 0.06 µmol/kg |
